Screens deposited in PubChem by several laboratories.
TNF necrop inh: inhibitors of TNF-alpha triggered necroptosis, primary screen, cell-based, Jurkat FADD-/-, single concentration; Jurkat FADD-/- TNF necroptosis rescue, ATP luminescence, 24 h; 0 = TNF only, 100 = no-TNF cells; activation (protection from cell death), % at 10 µM; 220,000 compounds, 0.068% hits; AID 463075, 2010;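 active means activation, meaning protection from cell death, of at least 50% relative to plate controls; inactive means activation below 50%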;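 further: necroptosis triggered by 40 ng/mL TNF-alpha added together with compound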
Runt-SMMHC FRET: inhibitors of RUNX1 Runt–CBFb-SMMHC binding, primary screen, biochemical, FRET, Cerulean-Runt, Venus-CBFb-SMMHC, uHTS. Runt-related transcription factor 1 (Homo sapiens) + Core-binding factor subunit beta …. Cerulean-Runt/Venus-CBFb-SMMHC FRET ratio 530/480, 1 h. inhibition, % at 20 µM. 220,000 compounds, 0.74% hits. AID 1434, 2008;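 active means mean inhibition across duplicate retests at 20 µM reaching about 50%, limit read from the data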;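 further: inhibitors lower the FRET ratio by blocking Runt binding to CBFb-SMMHC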
Target sequence (Q01196 whole entry, looked up): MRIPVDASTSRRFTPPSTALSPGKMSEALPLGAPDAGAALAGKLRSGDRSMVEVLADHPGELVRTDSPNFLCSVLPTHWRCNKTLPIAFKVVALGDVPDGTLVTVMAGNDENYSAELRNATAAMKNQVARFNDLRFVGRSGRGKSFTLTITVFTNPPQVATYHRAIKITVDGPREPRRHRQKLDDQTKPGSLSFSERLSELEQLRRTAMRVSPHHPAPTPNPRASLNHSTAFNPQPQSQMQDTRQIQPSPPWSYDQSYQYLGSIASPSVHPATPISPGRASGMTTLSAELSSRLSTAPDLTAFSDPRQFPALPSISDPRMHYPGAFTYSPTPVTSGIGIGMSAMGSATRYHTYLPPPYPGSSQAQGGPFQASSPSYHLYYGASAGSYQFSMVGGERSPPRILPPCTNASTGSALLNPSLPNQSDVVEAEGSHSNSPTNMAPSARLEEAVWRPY
Target sequence (Q13951 whole entry, looked up): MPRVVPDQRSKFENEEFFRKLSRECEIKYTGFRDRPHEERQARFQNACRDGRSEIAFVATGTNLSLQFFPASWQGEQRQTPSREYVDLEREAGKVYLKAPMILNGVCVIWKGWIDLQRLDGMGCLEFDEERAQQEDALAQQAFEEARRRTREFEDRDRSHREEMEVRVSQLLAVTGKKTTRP
Hck Nef HTS: inhibitors of Nef-activated human Hck kinase, primary screen, biochemical, Z-Lyte FRET, 384-well, Hck-YEEI; Tyrosine-protein kinase HCK (Homo sapiens), P08631; 220,000 compounds, 0.68% hits; Recombinant Hck-YEEI plus Nef, Z-Lyte FRET kinase assay; AID 463187, 2010; inhibition, % at 20 µM;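 active means Hck-Nef kinase inhibition above about 50%, limit read from the data; inactive means inhibition below that limit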
Runt-CBFb FRET: inhibitors of RUNX1 Runt–CBFb binding, primary screen, biochemical, FRET, Cerulean-Runt, Venus-CBFb, uHTS. Runt-related transcription factor 1 (Homo sapiens) + Core-binding factor subunit beta …. Cerulean-Runt/Venus-CBFb FRET ratio 530/480, 1 h. inhibition, % at 20 µM. 220,000 compounds, 0.46% hits. AID 1496, 2009;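 active means inhibition over about 50% at 20 µM in the single-dose screen, limit read from the data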
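test system = Cerulean-tagged RUNX1 Runt domain (FRET donor) fusion protein | reagent = Venus-CBFb binding partner, 100 nM | incubation = protein complex preformed 1 h, compound exposure 1 h, room temperature, dark | detection = FRET fluorescence | read-out basis = loss of energy transfer signal | controls = 5 µM unlabeled CBFb as full-inhibition high control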
zVAD death inh: inhibitors of zVAD-triggered necroptosis, primary screen, L929 cells | L929 zVAD necroptosis rescue, ATP luminescence, 24 h; with zVAD 60 µM | viability rescue, % at 10 µM | 220,000 compounds, 0.38% hits | AID 1377, 2008;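 active means activation, scaled between plate controls, above about 75%, limit read from the data; inactive means activation under that limit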
RanGTP-Imp inh: inhibitors of RanGTP-importin-beta interaction, primary screen, biochemical, FRET, CFP-Ran, YFP-importin-beta, homogeneous; Ran GTPase (GTP-bound) - importin-beta complex; 300,000 compounds, 1.1% hits; AID 2216, 2009; inhibition, % (concentration not given with the values); cell-free CFP-Ran/YFP-importin-beta FRET ratio;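 active means more than half of the replicate wells show a fall in the fluorescence ratio signal beyond about 16%, limit read from the data, passing the limit was not always enough; inconclusive means exactly half of the replicate wells pass the set limit; inactive means fewer than half of replicates pass the limit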
Hck Nef conf: retest of Hck:Nef kinase inhibitor hits, confirmation, biochemical, Z-Lyte FRET, 384-well, p-Tyr peptide counterscreen. shares compounds with Hck Nef HTS. Recombinant Hck-YEEI:Nef, Z-Lyte FRET kinase assay. calls only at 10 µM. 1,300 compounds, 28% hits. AID 463188, 2010;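 active means average inhibition of at least 50%, with Z-scores no higher than 3 in both the phospho-tyrosine peptide and fluorescence counterscreens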
Of the large screens only hits and unclear results are named; the others gave an inactive call (follow-up assays come after a bar, where shown). This is a sample that favours compounds with a hit; in the whole collection about 2.1% have one here.

CCN1C=C(C(=O)OC)C(c2cccc(OC)c2OC)C(C(=O)OC)=C1	Runt-SMMHC FRET 86, Hck Nef HTS 85, RanGTP-Imp inh 126
CN1CCc2c(sc3c2c(=O)n(-c2cccc(Cl)c2)c2nncn32)C1	none (no result: Runt-SMMHC FRET, Runt-CBFb FRET)
CCN1CCN(Cc2ccc(NC(=O)c3cc(NC(=O)c4nccnc4N)cc(OC)c3)cc2C(F)(F)F)CC1	none
CCOc1ccc(-c2nnc(N)s2)cc1	RanGTP-Imp inh inconclusive
O=c1oc2ccccc2cc1N1CCOCC1	none
CCCOc1ccc(C(=O)NNC(=S)NC(=O)c2cc(-c3ccccc3)nc3ccccc23)cc1	RanGTP-Imp inh inconclusive
C/C(=N\NC(=O)c1cccc(N/N=C(\C)c2cc(O)ccc2O)c1)c1cc(O)ccc1O	Hck Nef HTS 57, RanGTP-Imp inh inconclusive | Hck Nef conf inactive
Cc1ccc(NC(=O)COc2ccc3c(c2)CCC3)nc1	none (no result: TNF necrop inh, Runt-SMMHC FRET, Hck Nef HTS, Runt-CBFb FRET, zVAD death inh)
CC1=CC(c2ccccc2)n2nc(NS(=O)(=O)c3ccc(C)cc3)nc2N1 (stereo unspecified)	Runt-SMMHC FRET 84.6 (no result: RanGTP-Imp inh)
Oc1ccc(Nc2ccnc3cc(Cl)ccc23)cc1	Hck Nef HTS 64.5 | Hck Nef conf active
COc1ccc(S(=O)(=O)NNC(=O)C(=O)NNc2ccccn2)cc1	none
CC1(C)Cc2nc(N3CCCC3)c(C#N)cc2CO1	Hck Nef HTS 73.9 | Hck Nef conf inactive
CCOc1ccc(C(=O)Nc2ccc(-c3nc4ccccc4[nH]3)cc2)cc1[N+](=O)[O-]	Hck Nef HTS 77.6 | Hck Nef conf active
CC(c1cccs1)N(C)Cc1nc(CCc2ccccc2)no1 (stereo unspecified)	none
Nc1c(C(=O)O)ccc2c1C(=O)c1ccccc1C2=O	none
COc1ccc(NC(=O)c2cc(-c3ccco3)nc3ccccc23)cc1S(=O)(=O)N1CCOCC1	RanGTP-Imp inh inconclusive
O=C(NCC1CC1)c1ccccc1Cl	none (no result: TNF necrop inh, Runt-SMMHC FRET, Hck Nef HTS, Runt-CBFb FRET, zVAD death inh)
CC(C)C1Cc2[nH]c(=O)c(C(=O)O)cc2CO1 (stereo unspecified)	Hck Nef HTS 75 | Hck Nef conf inactive
Clc1ccc(NNc2ccnc3cc(Cl)ccc23)cc1	none
O=C(CCC1CCCN(C(=O)c2cc3ccccc3o2)C1)NCc1ccc(F)c(F)c1 (stereo unspecified)	none (no result: TNF necrop inh, Runt-SMMHC FRET, Hck Nef HTS, Runt-CBFb FRET, zVAD death inh)
COc1c(F)c(F)c(C(=O)Nc2ccc(-c3nc4ccccc4[nH]3)cc2)c(F)c1F	none
Cc1cc(NC(=O)C(C)Oc2ccc(Cl)cc2Cl)no1 (stereo unspecified)	RanGTP-Imp inh 37.9 (no result: TNF necrop inh, Runt-SMMHC FRET, Hck Nef HTS, Runt-CBFb FRET, zVAD death inh)
O=C(Nc1ccc(-c2nc3ccccc3[nH]2)cc1)c1c(F)c(F)c(F)c(F)c1F	Hck Nef HTS 112.0 | Hck Nef conf inactive
NC(=S)n1[nH]c(-c2ccc([N+](=O)[O-])cc2)c(N=Nc2cccc(Cl)c2)c1=O	none (no result: Hck Nef HTS) | Hck Nef conf active
COCCN1C=C(C(=O)OC)C(c2ccccc2Cl)C(C(=O)OC)=C1	Runt-SMMHC FRET 86, Hck Nef HTS 153, Runt-CBFb FRET 64, RanGTP-Imp inh 58
CCOc1ccc2nc(NC(=O)CCn3cccc3)sc2c1	zVAD death inh 85.1
CC(C)C[C@H](CO)Nc1nc(Nc2cccc(Cl)c2)c2ncn(C(C)C)c2n1	Hck Nef HTS 105.8 | Hck Nef conf active
COc1ccc(C(=O)N/C(=C\c2ccccc2)C(=O)NC(CC(C)C)C(=O)O)cc1 (stereo unspecified)	Hck Nef HTS 60, RanGTP-Imp inh inconclusive | Hck Nef conf inactive
CCN(CC)c1ccc(-c2nnc(SCC(=O)Nc3ccccc3C#N)n2-c2ccccc2)cc1	Hck Nef HTS 66 | Hck Nef conf active
Cc1cc(=O)oc2cc(OCc3ccc(C(=O)OCC(=O)NC4CCS(=O)(=O)C4)cc3)ccc12 (stereo unspecified)	none
COc1ccccc1/C=N\Nc1cn[nH]c(=O)c1Cl	Hck Nef HTS 61 | Hck Nef conf inactive
CCCCN1C(=O)/C(=C(/C#N)C(=O)N2CCCC2)c2ccccc21	none
O=C(c1ccc(F)c(S(=O)(=O)N2CCOCC2)c1)N1CCc2ccccc21	none (no result: TNF necrop inh, Runt-SMMHC FRET, Hck Nef HTS, Runt-CBFb FRET, zVAD death inh)
Nc1ccc(-c2nc3ccc(C(=O)O)cc3s2)cc1	Runt-SMMHC FRET 85.7, Hck Nef HTS 114.8
Cn1cnnc1-c1cccc(NC(=O)c2cc(F)c(F)cc2Cl)c1	none
Cc1ccccc1S(=O)(=O)/N=C(/c1ccccc1)N1CCOCC1	none
O=C1CC(c2ccccc2)CN1C(=O)c1cccnc1 (stereo unspecified)	none
O=C(Nc1c2ccccc2nc2ccccc12)C(Cl)(Cl)Cl	Hck Nef HTS 71, RanGTP-Imp inh 135 | Hck Nef conf inactive
CCCCN(C(=O)Cn1ncc(Cl)c(Cl)c1=O)c1c(N)n(CC(C)C)c(=O)[nH]c1=O	Hck Nef HTS 66 | Hck Nef conf active
CCc1c(C)c2ccc(O)c(CN3CCCC3)c2oc1=O	none (no result: TNF necrop inh, Runt-SMMHC FRET, Hck Nef HTS, Runt-CBFb FRET, zVAD death inh)
COc1nc(Nc2nc3ccccc3c(=O)[nH]2)nc2ccc(C)cc12	Hck Nef HTS 75 | Hck Nef conf inactive
COc1ccc(/C=C2\C(=O)ON=C2c2cccc([N+](=O)[O-])c2)cc1	Hck Nef HTS 53 | Hck Nef conf inactive
COc1ccc(OCC(=O)Nc2nc3ccc(NC(C)=O)cc3s2)cc1	Hck Nef HTS 51 | Hck Nef conf inactive
CCc1sc(/C=C(/C#N)C(N)=S)cc1[N+](=O)[O-]	Hck Nef HTS 63 (no result: RanGTP-Imp inh) | Hck Nef conf inactive
CCOC(=O)C1=C(C)N(C)C(=S)NC1c1ccccc1Cl (stereo unspecified)	RanGTP-Imp inh inconclusive
COc1ccc(NC(=O)CCNC(=O)c2ccco2)c(OC)c1	none (no result: TNF necrop inh, Runt-SMMHC FRET, Hck Nef HTS, Runt-CBFb FRET, zVAD death inh)
Cc1nn(C)c(C)c1NC(=O)CSc1nc(-c2ccccc2Cl)nc2c1cnn2-c1ccccc1	Hck Nef HTS 83 | Hck Nef conf inactive
COc1ccc(N=Nc2c(C)[nH][nH]c2=O)cc1	Hck Nef HTS 59.8 | Hck Nef conf inactive
CC1(C)CC(=O)C2=C(C1)c1c(ccc3ccccc13)NC2c1cc([N+](=O)[O-])cc([N+](=O)[O-])c1O (stereo unspecified)	Hck Nef HTS 51.4 | Hck Nef conf active
CCOc1cc(/C=N/NC(=O)c2cc(C)n(-c3ccc(F)cc3)c2C)ccc1O	none
